Screening data as filed in PubChem.
KCNK3 block: human KCNK3 channel inhibition, primary screen | CHO-KCNK3 thallium flux, FluxOR fluorescence; stronger effect = lower value | hit rate 0.84% among 340,000 | AID 602410 | B-score at 10 µM | O14649;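 active means B-score under library mean minus 4 SD, starting fluorescence ratio at most library mean plus 5 SD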;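 further: more negative B-score means stronger inhibition of thallium flux through KCNK3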
Cl transport mod: modulators of human KCC2 chloride dependent transport; hit rate 2.2% among 190,000; B-score of Tl+ flux slope (higher = more flux/activation; lower = inhibition) at 10 µM; AID 1456; KCC2 cells, thallium flux FluoZin-2 fluorescence;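 active means thallium flux slope and its plate-corrected score both differing from the plate sample mean at a set confidence after two filtering rounds, in either direction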;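 further: slope of fluorescence scaled to starting intensity during 10 to 20 s after thallium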
KCNQ1 pot: potentiators or activators of human KCNQ1 potassium channel | B-score at 10 µM | P51787 | hit rate 0.35% among 310,000 | CHO-K1 KCNQ1, thallium flux FluxOR fluorescence; stronger effect = higher value;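 active means fluorescence ratio B-score, a plate-corrected score, at least three library SD, with initial intensity B-score within 5 SD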
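Assay system: stable KCNQ1 CHO-K1 line; medium: assay buffer, equal DMSO in all wells; timing: 90 min dye loading and 20 min compound exposure, both at room temperature; technique: kinetic FluxOR thallium fluorescence, 10-s 1-Hz baseline, 110-s post-stimulus read; read-out basis: B score of baseline-normalized fluorescence ratio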
KCNQ1 block: human KCNQ1 channel inhibition; CHO-K1 KCNQ1, FluxOR thallium flux fluorescence; stronger effect = higher value; P51787; hit rate 1.3% among 310,000; B-score at 10 µM;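 active means compounds whose thallium flux B-score, printed positive for inhibition, exceeds three library SD while starting fluorescence stays within three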;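 further: channel opened by potassium depolarization with thallium stimulus after 20 min compound exposure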
KCNK9 block: blocks the human KCNK9 two-pore domain potassium channel. hit rate 1.2% among 310,000. Q9NPC2. HEK293 KCNK9, FluxOR thallium flux fluorescence; stronger effect = lower value. B-score at 10 µM;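 active means ratio B-score over 3 SD below the library mean, with starting fluorescence within 5 SD of its mean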;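 further: negative B-score means less thallium flux so channel inhibition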
hERG rescue: hERG (human) protection from proarrhythmic block; CHO-hERG, FluxOR thallium flux, dofetilide IC70 present; Q12809; hit rate 0.51% among 310,000; activation (rescue from dofetilide block), less the hit threshold, % at 10 µM;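 active means activation above the mean of controls blocked by dofetilide plus 5 SD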;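 further: thallium influx through hERG after potassium depolarization seen as dye fluorescence rise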
Target sequence (Q12809 whole entry, looked up): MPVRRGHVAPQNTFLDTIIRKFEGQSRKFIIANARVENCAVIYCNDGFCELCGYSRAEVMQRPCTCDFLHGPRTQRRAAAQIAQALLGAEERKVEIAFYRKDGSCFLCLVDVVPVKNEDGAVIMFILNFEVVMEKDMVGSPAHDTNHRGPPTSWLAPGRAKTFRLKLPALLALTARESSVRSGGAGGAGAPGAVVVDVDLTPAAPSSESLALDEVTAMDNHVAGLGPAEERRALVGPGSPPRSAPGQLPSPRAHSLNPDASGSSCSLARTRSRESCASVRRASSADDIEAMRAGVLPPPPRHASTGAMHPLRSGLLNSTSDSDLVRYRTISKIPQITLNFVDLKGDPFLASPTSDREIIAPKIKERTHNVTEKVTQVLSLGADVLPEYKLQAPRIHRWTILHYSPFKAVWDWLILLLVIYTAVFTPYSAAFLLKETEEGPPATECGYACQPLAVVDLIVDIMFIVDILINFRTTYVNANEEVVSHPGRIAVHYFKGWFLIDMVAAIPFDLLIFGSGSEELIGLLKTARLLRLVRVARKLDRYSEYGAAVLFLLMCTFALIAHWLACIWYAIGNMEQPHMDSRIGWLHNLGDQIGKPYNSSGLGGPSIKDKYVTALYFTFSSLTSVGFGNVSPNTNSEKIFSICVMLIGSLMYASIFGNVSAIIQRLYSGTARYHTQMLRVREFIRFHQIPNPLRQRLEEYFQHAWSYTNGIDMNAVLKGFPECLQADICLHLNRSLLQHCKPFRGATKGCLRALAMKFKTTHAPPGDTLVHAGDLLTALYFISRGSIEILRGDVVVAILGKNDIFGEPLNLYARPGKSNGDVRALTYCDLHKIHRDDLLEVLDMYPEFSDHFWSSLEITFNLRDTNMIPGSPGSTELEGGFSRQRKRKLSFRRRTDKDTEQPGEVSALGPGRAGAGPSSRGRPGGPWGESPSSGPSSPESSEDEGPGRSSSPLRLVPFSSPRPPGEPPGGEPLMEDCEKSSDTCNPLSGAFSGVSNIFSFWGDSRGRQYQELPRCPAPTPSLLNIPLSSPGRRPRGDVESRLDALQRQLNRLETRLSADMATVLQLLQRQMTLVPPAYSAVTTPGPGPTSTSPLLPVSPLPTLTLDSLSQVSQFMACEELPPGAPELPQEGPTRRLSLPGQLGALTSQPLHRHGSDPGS
KCNK9 inh conf: human KCNK9 inhibitor confirmation; hit rate 43% among 4,900; AID 492992; shares compounds with KCNK9 block; HEK293 KCNK9 cells, FluxOR thallium flux fluorescence; inhibition, % at 10 µM;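 active means thallium signal inhibited by more than 5 SD of the compound-free buffer control wells, on both duplicate plates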;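 further: 0% = assay buffer control wells without compound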
Kir2-1 spec: tests whether KCNK9 modulators also affect mouse Kir2.1; shares compounds with KCNK9 block; Kir2.1 cells, FluxOR thallium flux fluorescence; inhibition, % at 10 µM; hit rate 4% among 4,900; AID 492993;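 active means thallium signal drop more than 5 SD beyond the mean of the no-compound control wells, seen in both duplicate plates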;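 further: signal is fluorescence rise after thallium addition divided by baseline fluorescence; plate controls were assay buffer only for no effect and full block by chlorpromazine control for full effect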
KCNK9 uninduced: non-induced cell nonspecific activity of KCNK9 modulators. shares compounds with KCNK9 block. non-induced KCNK9-HEK293, FluxOR thallium flux. inhibition, % at 10 µM. hit rate 40% among 4,900. AID 492997;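 active means thallium signal drop beyond 5 SD of the untreated control mean, on both duplicate plates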;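 further: plate controls were buffer only IC0 wells for no effect and SID17386958 at its maximal inhibitory level for full effect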
KCNK3 confirm: human KCNK3 channel inhibition, confirmation assay | shares compounds with KCNK3 block | CHO-KCNK3 thallium flux, FluxOR fluorescence; 0% buffer, 100% carvedilol maximal block | ratio percent of control, % at 10 µM | hit rate 99% among 2,400;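 active means ratio percent of control, averaged over triplicates, above buffer control mean plus 5 SD, cut at about 64% in these data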;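 further: ratio is the fluorescence rise from min to max over baseline after thallium stimulus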
KCNK3 uninduced: activity in cells without induced KCNK3 expression. shares compounds with KCNK3 block. non-induced KCNK3 parental cells, FluxOR thallium flux; stronger effect = lower value. thallium flux ratio (lower = more inhibition) at 10 µM. hit rate 40% among 2,400;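 active means thallium flux ratio, averaged over three wells, more than 5 SD below the buffer control mean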;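 further: host cells are CHO cells without KCNK3 induction; ratio is peak minus trough fluorescence over baseline then normalized to buffer controls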
The depositor's hits bear a star; i = inactive; nt = no result shown. Hits are enriched below; roughly 4.1% of the tested compounds scored in any of these assays.

SMILES	KCNK3 block	Cl transport mod	KCNQ1 pot	KCNQ1 block	KCNK9 block	hERG rescue	KCNK9 inh conf	Kir2-1 spec	KCNK9 uninduced	KCNK3 confirm	KCNK3 uninduced
COc1cc(NC(=O)c2c(-c3ccccc3Cl)noc2C)c2ncccc2c1	i	nt	i	i	i	-12	nt	nt	nt	nt	nt
Cc1cc2nc3n(c2cc1C)CC1CC(C(=O)NCc2ccccc2)N(C)C31 (stereo not drawn)	i	nt	i	i	i	-10	nt	nt	nt	nt	nt
COC(=O)CCc1c[nH]c2ccc([N+](=O)[O-])cc12	i	nt	nt	nt	nt	nt	nt	nt	nt	nt	nt
COC(=O)C1=C(C)NC(C)=C(C(=O)OC)C1c1ccc(-c2cc(Cl)ccc2Cl)o1	-9.7*	0.48	i	i	-9.5*	-5	38%*	i	40%*	127*	i
COc1ccccc1C(=O)NCCC(=O)N1CCCCC1	i	nt	i	i	i	-9	nt	nt	nt	nt	nt
Cc1nc(COc2ccccc2Cl)sc1-c1ccnc(N)n1	i	-1.2	i	i	i	-6	nt	nt	nt	nt	nt
O=C(CSCC(=O)N1CCCc2ccccc21)Nc1nc(-c2ccccc2)cs1	-12*	2.2	i	i	-17*	-19	23%*	i	i	119*	0.14*
CC(C)=CC(=O)OCC(=O)NC(=O)NC(C)(C)C	i	nt	nt	nt	nt	nt	nt	nt	nt	nt	nt
CCc1cc2c(N3CCN(c4ccccc4)CC3)ncnc2s1	-13*	-0.29	i	i	i	-16	i	i	23%*	135*	0.15*
CCOc1ccccc1OCCOCCOc1ccccc1[N+](=O)[O-]	i	-1.4	i	i	i	-13	i	i	i	nt	nt
CC(C)OC(=O)COc1ccc(-c2ccccc2)cc1	-11*	0.4	i	i	-9.2*	-5	i	i	i	97*	i
COc1ccc(NC(=O)Cn2nnc(C(N)=O)c2N)c(OC)c1	i	2.5	i	i	i	-3	nt	nt	nt	nt	nt
CN(CC(=O)Nc1ccc(F)c(F)c1F)C(=O)c1ccc(-n2cncn2)cc1	i	nt	nt	nt	nt	nt	nt	nt	nt	nt	nt
NC(=O)SCC(=O)Nc1cccc(Cl)c1	i	nt	i	i	-10*	0	58%*	i	36%*	nt	nt
C=C(C)COc1ccc(-c2ncnc(C(F)(F)F)c2-c2ccc(OC)cc2)c(O)c1	-9.2*	nt	i	i	i	-6	i	i	i	109*	0.15*
CCn1nc(C(=O)Nc2cccc3ccccc23)c(Cl)c1Cl	i	0.00054	i	i	-10*	-17	49%*	i	36%*	126*	0.16*
O=C(O)c1ccccc1NS(=O)(=O)c1cccc(C(F)(F)F)c1	i	-0.095	i	i	i	-8	nt	nt	nt	nt	nt
COc1ccc(OCc2n(CC(=O)OC3CC(C)CCC3C(C)C)c3ccccc3[n+]2C)cc1 (stereo not drawn)	-10*	-0.96	i	10*	-14*	-37	70%*	79%*	i	112*	i
Cc1cc(C=O)c(C)n1-c1ccc(NC2CCCC2)c([N+](=O)[O-])c1	-9.1*	nt	i	6*	-17*	-9	60%*	i	37%*	122*	i
Cc1ccc(NC2CCCN(C(=O)C3CCCCC3)C2)cc1C (stereo not drawn)	i	nt	i	i	i	-5	i	i	i	nt	nt
CCn1cc(Br)c(C(=O)Nc2ccc(C(=O)OC(C)C)cc2)n1	-9.7*	nt	i	i	-11*	-5	41%*	i	26%*	99*	i
CC(C)Oc1ccccc1C1Nc2ccccc2C(=O)N1c1ccc2c(c1)OCCO2 (stereo not drawn)	-10*	-2.6	i	i	-13*	-3	67%*	i	28%*	100*	0.16*
CCN1CC2=C(OC(N)=C(C#N)C2c2cccs2)/C(=C\c2cccs2)C1 (stereo not drawn)	i	-0.78	i	i	-8.7*	-8	28%*	i	26%*	130*	0.12*
COc1ccc(CN(C)Cc2cc(=O)oc3cc(C)c(C(C)C)cc23)cc1OC	i	nt	i	i	i	-13	nt	nt	nt	nt	nt
COc1ccc(C(C)=O)cc1COC(=O)CNC(=O)c1ccc(F)cc1	i	0.19	i	i	i	-4	nt	nt	nt	nt	nt
SMILES	KCNK3 block	Cl transport mod	KCNQ1 pot	KCNQ1 block	KCNK9 block	hERG rescue	KCNK9 inh conf	Kir2-1 spec	KCNK9 uninduced	KCNK3 confirm	KCNK3 uninduced
CCCCNC(=O)c1onc(CSc2ccc(C(C)C)cc2)c1C(=O)O	i	-1.6	i	i	i	-13	i	i	i	nt	nt
N#CCC(=O)Nc1ccc(C(=O)OCc2ccccc2Oc2ccccc2)cc1	-10*	nt	i	i	-11*	-14	58%*	i	25%*	115*	0.15*
CCn1c(SCc2ccc(OC)c(F)c2)nc2ccccc2c1=O	-12*	nt	i	i	-20*	-3	78%*	i	46%*	107*	i
CCc1cc(C(c2ccc(OC)c(OC)c2)N2CCOCC2)c(NC(=O)c2ccccc2)s1 (stereo not drawn)	i	-1.3	i	i	i	-13	i	i	i	nt	nt
NC(=S)NNc1cc(Cl)cc(Cl)c1	i	0.26	i	i	i	-5	nt	nt	nt	nt	nt
Cc1ccc(C(C)C)c(OCCN2CCc3ccccc3C2)c1	-9.7*	nt	i	i	i	0	i	i	i	127*	i
Clc1ccc(CN(CC2CCCO2)C(c2cccs2)c2nnnn2C2CCCC2)cc1 (stereo not drawn)	-8.9*	-1.3	i	6*	-17*	-13	60%*	i	48%*	110*	0.15*
O=C(NNC(=O)c1ccccc1O)c1ccc(Cl)c(S(=O)(=O)N2CCc3ccccc32)c1	-14*	nt	i	14*	-9.7*	-30	32%*	i	i	116*	0.14*
CCc1c(C)nc2cc(-c3cc(OC)cc(OC)c3)nn2c1N1CCCC1	-9.8*	-0.71	i	i	-11*	-4	58%*	i	26%*	100*	i
